Each block holds one compound with its values, some of them ahead of it. Calls of active or inactive are those of the source. Unless noted, the calls are words filed in the database; no cut-off is given here.
Assays:
[1] = molecular target: Epidermal growth factor receptor (Homo sapiens) (UniProt P00533); assay: Percent epidermal growth factor receptor (EGFR) activity at 30 uM (NS = less than 5% activation); assay type: functional
Procedure, shortened: (§1)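 EGFR counterscreen: cell-based receptor activation assay run like the CHO IR assay (20 min compound exposure, lysate capture, radiometric kinase readout). Compound tested at 30 uM; result as % of control response to 100 nM EGF.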

[2] = molecular target: Insulin-like growth factor 1 receptor (Homo sapiens) (UniProt P08069); assay: Percent insulin like growth factor receptor(IGFIR) activity at 30 uM ( NS = less than 5% activation); assay type: functional
Sequence of Insulin-like growth factor 1 receptor (Homo sapiens) (P08069 31-736 limits assumed): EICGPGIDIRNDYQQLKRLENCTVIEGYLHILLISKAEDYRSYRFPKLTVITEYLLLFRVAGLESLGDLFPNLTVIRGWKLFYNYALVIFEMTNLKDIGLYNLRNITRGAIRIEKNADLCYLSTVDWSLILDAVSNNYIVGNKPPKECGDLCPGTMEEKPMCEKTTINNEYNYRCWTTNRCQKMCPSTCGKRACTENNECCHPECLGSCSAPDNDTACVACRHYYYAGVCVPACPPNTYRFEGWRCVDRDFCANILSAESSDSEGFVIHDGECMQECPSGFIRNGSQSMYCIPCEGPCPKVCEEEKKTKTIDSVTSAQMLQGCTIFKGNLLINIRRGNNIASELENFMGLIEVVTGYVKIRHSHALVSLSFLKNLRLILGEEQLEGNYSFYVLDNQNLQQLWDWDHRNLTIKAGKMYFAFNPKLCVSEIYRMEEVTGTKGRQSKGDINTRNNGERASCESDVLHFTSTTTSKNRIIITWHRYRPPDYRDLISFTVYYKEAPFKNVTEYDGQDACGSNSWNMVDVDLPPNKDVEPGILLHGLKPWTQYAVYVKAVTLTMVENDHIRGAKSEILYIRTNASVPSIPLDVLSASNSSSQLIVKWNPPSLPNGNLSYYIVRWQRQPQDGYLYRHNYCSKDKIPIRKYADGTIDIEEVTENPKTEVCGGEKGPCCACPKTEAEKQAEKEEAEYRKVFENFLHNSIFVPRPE
Sequence of Insulin-like growth factor 1 receptor (Homo sapiens) (P08069 741-1367 limits assumed): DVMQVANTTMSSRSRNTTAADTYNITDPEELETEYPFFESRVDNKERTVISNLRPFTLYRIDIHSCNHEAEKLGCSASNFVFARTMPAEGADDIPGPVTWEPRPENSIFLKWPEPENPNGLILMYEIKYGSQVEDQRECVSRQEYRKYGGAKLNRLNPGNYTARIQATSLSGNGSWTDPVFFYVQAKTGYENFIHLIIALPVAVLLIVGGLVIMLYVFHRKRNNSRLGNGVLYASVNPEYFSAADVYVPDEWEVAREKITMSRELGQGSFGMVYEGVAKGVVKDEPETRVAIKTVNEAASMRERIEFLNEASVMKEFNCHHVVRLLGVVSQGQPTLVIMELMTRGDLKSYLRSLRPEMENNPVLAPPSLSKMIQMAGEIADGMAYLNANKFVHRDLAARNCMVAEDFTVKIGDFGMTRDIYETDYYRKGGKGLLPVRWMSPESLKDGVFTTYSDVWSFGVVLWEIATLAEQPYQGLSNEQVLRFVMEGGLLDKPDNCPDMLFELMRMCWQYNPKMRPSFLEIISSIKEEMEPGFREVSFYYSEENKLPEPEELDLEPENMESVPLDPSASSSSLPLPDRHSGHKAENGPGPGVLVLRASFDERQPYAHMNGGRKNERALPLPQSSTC
Procedure, shortened: (§2)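 IGFIR counterscreen: cell-based receptor activation assay run like the CHO IR assay (20 min compound exposure, lysate capture, radiometric kinase readout). Compound tested at 30 uM; result as % of control response to 100 nM IGFI.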

Insulin receptor [3] = molecular target: T1, Insulin receptor (Homo sapiens, UniProt P06213); assay: Activation of human insulin receptor tyrosine kinase (NA = inactive up to 100 uM)
T1 sequence (P06213 28-758 limits assumed): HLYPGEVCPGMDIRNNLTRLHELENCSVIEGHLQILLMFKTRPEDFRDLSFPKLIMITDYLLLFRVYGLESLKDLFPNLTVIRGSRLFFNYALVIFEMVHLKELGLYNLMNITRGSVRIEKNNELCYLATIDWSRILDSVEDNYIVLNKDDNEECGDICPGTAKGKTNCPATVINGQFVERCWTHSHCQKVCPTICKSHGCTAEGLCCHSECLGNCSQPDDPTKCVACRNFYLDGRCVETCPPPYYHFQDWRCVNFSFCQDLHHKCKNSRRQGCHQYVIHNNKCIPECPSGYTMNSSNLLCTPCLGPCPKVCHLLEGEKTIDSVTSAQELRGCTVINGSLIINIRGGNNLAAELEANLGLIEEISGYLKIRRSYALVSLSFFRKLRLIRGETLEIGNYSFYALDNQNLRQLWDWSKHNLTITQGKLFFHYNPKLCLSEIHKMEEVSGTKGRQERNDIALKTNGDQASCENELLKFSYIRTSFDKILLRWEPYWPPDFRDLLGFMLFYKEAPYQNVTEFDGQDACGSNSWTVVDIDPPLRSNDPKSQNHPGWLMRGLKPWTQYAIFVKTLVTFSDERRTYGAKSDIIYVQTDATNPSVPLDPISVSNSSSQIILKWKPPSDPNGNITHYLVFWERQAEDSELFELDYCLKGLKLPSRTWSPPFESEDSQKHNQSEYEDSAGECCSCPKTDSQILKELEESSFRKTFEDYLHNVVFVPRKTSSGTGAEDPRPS
T1 sequence (P06213 763-1382 limits assumed): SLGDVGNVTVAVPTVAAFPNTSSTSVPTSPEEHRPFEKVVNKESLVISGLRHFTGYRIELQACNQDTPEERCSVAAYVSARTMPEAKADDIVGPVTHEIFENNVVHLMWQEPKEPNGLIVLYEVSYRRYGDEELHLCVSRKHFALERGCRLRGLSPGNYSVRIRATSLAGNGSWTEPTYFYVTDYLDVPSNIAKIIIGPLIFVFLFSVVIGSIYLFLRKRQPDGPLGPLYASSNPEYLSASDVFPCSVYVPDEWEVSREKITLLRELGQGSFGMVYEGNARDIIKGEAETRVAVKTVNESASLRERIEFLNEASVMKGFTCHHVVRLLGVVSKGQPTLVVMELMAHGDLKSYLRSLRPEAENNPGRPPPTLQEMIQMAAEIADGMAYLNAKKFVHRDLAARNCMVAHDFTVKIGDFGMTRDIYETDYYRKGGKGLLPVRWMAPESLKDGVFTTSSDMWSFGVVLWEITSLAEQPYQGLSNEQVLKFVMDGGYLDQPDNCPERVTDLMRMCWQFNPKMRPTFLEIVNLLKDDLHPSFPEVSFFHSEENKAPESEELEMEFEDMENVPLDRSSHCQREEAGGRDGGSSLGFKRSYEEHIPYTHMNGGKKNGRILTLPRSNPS
Procedure, shortened: (§3)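 CHO cells stably transfected with human insulin receptor, plated 150 000 cells/well for 24 h, serum-starved 2 h, then exposed to compound 20 min at 37 °C. Lysate IR captured on anti-IR antibody wells (16 h, 4 °C), kinase reaction 40 min at 25 °C, radioactivity on phosphocellulose filters. Activity as % of maximal response to 100 nM insulin.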

[4] = molecular target: Platelet-derived growth factor receptor beta (Homo sapiens) (UniProt P09619); assay: Percent platelet derived growth factor receptor (PDGFR) activity at 30 uM (NS = less than 5% activation); assay type: functional
Sequence of Platelet-derived growth factor receptor beta (Homo sapiens) (P09619 whole entry): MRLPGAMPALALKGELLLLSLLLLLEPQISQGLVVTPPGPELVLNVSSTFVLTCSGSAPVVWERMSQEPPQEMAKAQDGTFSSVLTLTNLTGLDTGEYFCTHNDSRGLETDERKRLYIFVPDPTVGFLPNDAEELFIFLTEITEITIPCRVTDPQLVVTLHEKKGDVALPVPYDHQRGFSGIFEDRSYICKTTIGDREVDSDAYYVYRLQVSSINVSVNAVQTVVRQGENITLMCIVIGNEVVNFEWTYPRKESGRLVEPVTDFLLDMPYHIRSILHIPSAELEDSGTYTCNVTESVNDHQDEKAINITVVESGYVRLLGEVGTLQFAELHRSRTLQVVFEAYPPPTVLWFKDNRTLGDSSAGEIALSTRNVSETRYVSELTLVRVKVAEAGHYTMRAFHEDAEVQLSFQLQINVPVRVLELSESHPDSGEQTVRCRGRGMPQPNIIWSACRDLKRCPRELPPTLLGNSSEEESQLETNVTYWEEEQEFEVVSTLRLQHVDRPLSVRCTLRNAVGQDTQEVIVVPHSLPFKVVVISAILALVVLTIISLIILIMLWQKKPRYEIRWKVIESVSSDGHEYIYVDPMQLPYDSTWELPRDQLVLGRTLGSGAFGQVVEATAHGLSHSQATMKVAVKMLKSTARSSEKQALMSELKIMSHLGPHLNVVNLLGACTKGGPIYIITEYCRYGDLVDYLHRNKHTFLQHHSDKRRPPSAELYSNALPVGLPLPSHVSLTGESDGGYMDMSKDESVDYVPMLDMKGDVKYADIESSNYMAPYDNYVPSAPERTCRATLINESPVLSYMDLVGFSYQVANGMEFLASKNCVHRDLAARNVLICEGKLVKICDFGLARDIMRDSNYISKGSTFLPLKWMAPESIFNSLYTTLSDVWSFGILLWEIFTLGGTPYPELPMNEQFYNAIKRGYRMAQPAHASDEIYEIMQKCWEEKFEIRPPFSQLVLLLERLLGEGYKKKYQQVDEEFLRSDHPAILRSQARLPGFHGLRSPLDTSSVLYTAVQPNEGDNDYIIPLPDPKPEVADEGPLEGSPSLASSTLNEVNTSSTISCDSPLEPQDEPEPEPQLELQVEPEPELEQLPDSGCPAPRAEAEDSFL
Procedure, shortened: (§4)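 PDGFR counterscreen: cell-based receptor activation assay run like the CHO IR assay (20 min compound exposure, lysate capture, radiometric kinase readout). Compound tested at 30 uM; result as % of control response to 100 nM PDGF.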

[5] = molecular target: Insulin-like growth factor 1 receptor (Homo sapiens) (UniProt P08069); assay: Percent insulin like growth factor receptor(IGFIR) activity at 30 uM (NS = less than 5% activation); assay type: functional; procedure, shortened: as §2
Insulin receptor [6] = molecular target: T1, Insulin receptor; assay: Activation of human insulin receptor tyrosine kinase (IRTK); procedure, shortened: as §3
[7] = molecular target: Epidermal growth factor receptor (Homo sapiens) (UniProt P00533); assay: Percent epidermal growth factor receptor (EGFR) activity at 30 uM; assay type: functional; procedure, shortened: as §1
[8] = molecular target: Insulin-like growth factor 1 receptor (Homo sapiens) (UniProt P08069); assay: Percent insulin like growth factor receptor(IGFIR) activity at 30 uM; assay type: functional; procedure, shortened: as §2
[9] = area under curve in preclinical species was measured after Intravenous administration at the given dose (0.05 mg/kg) in rat; assay type: ADME, organism-based; details: in vivo
Procedure, shortened: (§5)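 Male rats, beagle dogs and rhesus monkeys dosed iv in ethanol/PEG400/water (1:3:6, v/v/v), n = 2. Plasma extracted and drug quantified by LC-MS/MS (LOQ = 8-100 ng/mL) against a dihydroxybenzoquinone internal standard.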

Mus musculus [10] = assay: Blood glucose concentration at predosing of 10 mpk; assay type: functional, organism-based
Procedure, shortened: (§6)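 Male ob/ob mice, 12 weeks old, with ob/+ lean controls, housed 7–9 per cage on chow and water ad libitum. Daily oral gavage of compound or vehicle (0.5% methylcellulose). Food was removed 0–6 h after dosing on days 1 and 2, then fed ad libitum. Blood glucose was taken before dosing and at 24 h after dosing, n = 10/group.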

[11] = area under curve in preclinical species was measured after oral administration at the given dose (0.5 mg/kg) in dog; assay type: ADME, organism-based, Canis lupus familiaris; details: in vivo
Procedure, shortened: (§7)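 Beagle dogs or rhesus monkeys (male) dosed orally at 0.5 mg/kg as a 0.5% methylcellulose suspension with 0.02% sodium lauryl sulfate. Plasma extracted and drug measured by LC-MS/MS (LOQ = 8-100 ng/mL) with an internal standard; bioavailability relative to iv dosing.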

[12] = plasma clearance in preclinical species was measured after Intravenous administration at the given dose (0.05 mg/kg) in rat; assay type: ADME, organism-based; details: read-out: Clp; procedure, shortened: as §5
[13] = bioavailability in preclinical species was measured after oral administration at the given dose (0.5 mg/kg) in rat; assay type: ADME, organism-based; details: in vivo
Procedure, shortened: (§8)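 Male rats dosed orally at 0.5 mg/kg in ethanol/PEG400/water (1:3:6, v/v/v). Plasma extracted and drug measured by LC-MS/MS (LOQ = 8-100 ng/mL) with an internal standard; bioavailability relative to iv dosing.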

Mus musculus [14] = assay: Percent reduction of blood glucose level in a dose-dependent manner at 0.1 mpk administered once daily for 8-14 days by gavage to ad libitum fed animals; assay type: functional
[15] = maximum concentration in plasma in preclinical species was measured after oral administration at the given dose (0.5 mg/kg) in monkey; assay type: ADME, organism-based; parameters: dose 0.5 mg/kg, route oral; details: simiiformes; procedure, shortened: as §7
[16] = Time taken for maximum concentration in preclinical species was measured after oral administration at the given dose (0.5 mg/kg) in monkey; assay type: ADME, organism-based; details: simiiformes, in vivo; procedure, shortened: as §7
[17] = volume of distribution in preclinical species was measured after Intravenous administration at the given dose (0.05 mg/kg) in rat; assay type: ADME, organism-based; details: in vivo, read-out: Vdss; procedure, shortened: as §5
Mus musculus [18] = organism: Mus musculus; assay: Blood glucose level for the age- and sex-matched ob/+ lean mice; assay type: functional, organism-based; procedure, shortened: as §6
[19] = maximum concentration in plasma in preclinical species was measured after oral administration at the given dose (0.5 mg/kg) in rat; assay type: ADME, organism-based; parameters: dose 0.5 mg/kg, route oral; procedure, shortened: as §8
Mus musculus [20] = assay: Percent reduction of blood glucose level in a dose-dependent manner at 1 mpk administered once daily for 8-14 days by gavage to ad libitum fed animals; assay type: functional
[21] = Time taken for maximum concentration in preclinical species was measured after oral administration at the given dose (0.5 mg/kg) in rat; assay type: ADME, organism-based; details: in vivo; procedure, shortened: as §8
Mus musculus [22] = assay: Percent reduction of blood glucose level in a dose-dependent manner at 10 mpk administered once daily for 8-14 days by gavage to ad libitum fed animals; assay type: functional
Canis familiaris [23] = assay: plasma clearance in preclinical species was measured after Intravenous administration at the given dose (0.1 mg/kg) in dog; assay type: ADME, organism-based, Canis lupus familiaris; details: in vivo; procedure, shortened: as §5
[24] = terminal half life in preclinical species was measured after Intravenous administration at the given dose (0.01 mg/kg) in monkey; assay type: ADME, organism-based; details: simiiformes, in vivo; procedure, shortened: as §5
[25] = bioavailability in preclinical species was measured after oral administration at the given dose (0.5 mg/kg) in dog; assay type: ADME, organism-based, Canis lupus familiaris; details: in vivo; procedure, shortened: as §7
[26] = volume of distribution in preclinical species was measured after Intravenous administration at the given dose (0.01 mg/kg) in monkey; assay type: ADME, organism-based; details: simiiformes, in vivo; procedure, shortened: as §5
[27] = area under curve in preclinical species was measured after Intravenous administration at the given dose (0.1 mg/kg) in dog; assay type: ADME, organism-based, Canis lupus familiaris; details: in vivo; procedure, shortened: as §5
[28] = area under curve in preclinical species was measured after oral administration at the given dose (0.5 mg/kg) in monkey; assay type: ADME, organism-based; details: simiiformes, in vivo; procedure, shortened: as §7
[29] = Time taken for maximum concentration in preclinical species was measured after oral administration at the given dose (0.5 mg/kg) in dog; assay type: ADME, organism-based, Canis lupus familiaris; details: in vivo; procedure, shortened: as §7
[30] = terminal half life in preclinical species was measured after Intravenous administration at the given dose (0.05 mg/kg) in rat; assay type: ADME, organism-based; details: in vivo; procedure, shortened: as §5
Canis familiaris [31] = assay: terminal half life in preclinical species was measured after Intravenous administration at the given dose (0.1 mg/kg) in dog; assay type: ADME, organism-based, Canis lupus familiaris; details: in vivo; procedure, shortened: as §5
Mus musculus [32] = assay: Decrease in blood glucose concentration at 24 hr postdosing of 10 mpk; assay type: functional, organism-based; procedure, shortened: as §6
[33] = plasma clearance in preclinical species was measured after Intravenous administration at the given dose (0.01 mg/kg) in monkey; assay type: ADME, organism-based; details: simiiformes, in vivo; procedure, shortened: as §5
[34] = maximum concentration in plasma in preclinical species was measured after oral administration at the given dose (0.5 mg/kg) in dog; assay type: ADME, organism-based, Canis lupus familiaris; parameters: dose 0.5 mg/kg, route oral; procedure, shortened: as §7
[35] = area under curve in preclinical species was measured after Intravenous administration at the given dose (0.01 mg/kg) in monkey; assay type: ADME, organism-based; details: simiiformes, in vivo; procedure, shortened: as §5
[36] = bioavailability in preclinical species was measured after oral administration at the given dose (0.5 mg/kg) in monkey; assay type: ADME, organism-based; details: primates, in vivo; procedure, shortened: as §7
Canis familiaris [37] = assay: volume of distribution in preclinical species was measured after Intravenous administration at the given dose (0.1 mg/kg) in dog; assay type: ADME, organism-based, Canis lupus familiaris; details: in vivo; procedure, shortened: as §5
[38] = molecular target: Platelet-derived growth factor receptor beta (Homo sapiens) (UniProt P09619); assay: Percent platelet derived growth factor receptor (PDGFR) activity at 30 uM; assay type: functional; procedure, shortened: as §4

Sequence of Epidermal growth factor receptor (Homo sapiens) (P00533 whole entry): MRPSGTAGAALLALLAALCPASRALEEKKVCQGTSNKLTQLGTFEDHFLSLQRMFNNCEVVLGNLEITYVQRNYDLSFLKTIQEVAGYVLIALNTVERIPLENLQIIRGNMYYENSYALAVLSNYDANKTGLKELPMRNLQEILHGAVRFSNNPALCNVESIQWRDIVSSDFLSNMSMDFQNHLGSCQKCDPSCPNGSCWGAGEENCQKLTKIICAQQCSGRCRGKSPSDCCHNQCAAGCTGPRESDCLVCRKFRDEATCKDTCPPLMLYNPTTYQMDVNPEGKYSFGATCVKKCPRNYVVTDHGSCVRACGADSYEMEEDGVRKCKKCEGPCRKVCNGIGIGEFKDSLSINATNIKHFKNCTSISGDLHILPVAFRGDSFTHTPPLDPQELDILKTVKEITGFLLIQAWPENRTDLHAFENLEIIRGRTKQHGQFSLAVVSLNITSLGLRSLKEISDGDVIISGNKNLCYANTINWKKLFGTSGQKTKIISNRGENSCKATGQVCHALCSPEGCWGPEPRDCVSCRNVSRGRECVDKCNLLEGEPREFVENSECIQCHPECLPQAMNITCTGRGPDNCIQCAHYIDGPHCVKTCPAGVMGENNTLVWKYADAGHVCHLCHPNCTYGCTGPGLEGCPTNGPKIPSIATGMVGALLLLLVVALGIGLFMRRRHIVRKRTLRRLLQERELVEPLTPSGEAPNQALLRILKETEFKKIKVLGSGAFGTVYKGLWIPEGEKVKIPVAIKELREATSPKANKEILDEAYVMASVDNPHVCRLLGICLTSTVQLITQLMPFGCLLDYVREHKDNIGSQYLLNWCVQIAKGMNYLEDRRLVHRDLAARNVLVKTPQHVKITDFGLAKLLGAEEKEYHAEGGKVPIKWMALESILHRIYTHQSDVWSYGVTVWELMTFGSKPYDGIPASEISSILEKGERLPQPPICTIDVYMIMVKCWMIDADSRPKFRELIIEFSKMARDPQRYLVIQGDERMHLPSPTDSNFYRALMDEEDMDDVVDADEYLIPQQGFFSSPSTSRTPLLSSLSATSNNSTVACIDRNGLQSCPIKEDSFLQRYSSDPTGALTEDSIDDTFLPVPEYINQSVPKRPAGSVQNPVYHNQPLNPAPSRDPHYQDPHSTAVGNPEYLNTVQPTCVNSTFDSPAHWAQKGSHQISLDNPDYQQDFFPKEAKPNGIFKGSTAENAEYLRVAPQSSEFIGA

Structure (SMILES): COc1ccc(C2=C(O)C(O)=C(c3ccccc3)C(=O)C2=O)cc1
Activation [1]: inactive | Activation [2]: inactive | EC50 (Insulin receptor [3]): Not Active | Activation [4]: inactive

Structure (SMILES): O=C1C(O)=C(c2cccc3ccccc23)C(=O)C(O)=C1c1ccccc1
Activation [5]: inactive | EC50 (Insulin receptor [6]): 6 µM | Activation [4]: inactive

Structure (SMILES): Cc1cccc2c(C3=C(O)C(O)=C(c4c[nH]c5ccccc45)C(=O)C3=O)c[nH]c12
Activation [7]: 25% | EC50 (Insulin receptor [6]): 7 µM | Activation [8]: 32%

Structure (SMILES): Cn1cc(C2=C(O)C(O)=C(c3ccccc3)C(=O)C2=O)c2ccccc21
AUC [9]: 21800 ng·h/mL | Concentration (Mus musculus [10]): 233 mg/dL | Activation [1]: inactive | AUC [11]: 266000 ng·h/mL | clearance [12]: 2.28 mL/h/kg | bioavailability [13]: 79.3% | Reduction (Mus musculus [14]): 29% | Cmax [15]: 7590 ng/mL | Tmax [16]: 8 h | Vd [17]: 0.1 L/kg | Concentration (Mus musculus [18]): 143 mg/dL | Cmax [19]: 4880 ng/mL | Activation [5]: inactive | Reduction (Mus musculus [20]): 47% | Tmax [21]: 10 h | Reduction (Mus musculus [22]): 84% | Clp (Canis familiaris [23]): 1.14 mL/h/kg | T1/2 [24]: 66 h | bioavailability [25]: 59.2% | Vdss [26]: 0.31 L/kg | EC50 (Insulin receptor [6]): 0.3 µM | AUC [27]: 89800 ng·h/mL | AUC [28]: 278000 ng·h/mL | Tmax [29]: 2.5 h | half-life [30]: 32 h | T1/2 (Canis familiaris [31]): 93.5 h | Concentration (Mus musculus [32]): 150 mg/dL | Clp [33]: 1.2 mL/h/kg | Activation [4]: inactive | Cmax [34]: 5270 ng/mL | AUC [35]: 8370 ng·h/mL | bioavailability [36]: 66.5% | Vdss (Canis familiaris [37]): 0.56 L/kg

Structure (SMILES): O=C1C(O)=C(c2ccc3ccccc3c2)C(=O)C(O)=C1c1ccccc1
Activation [5]: inactive | EC50 (Insulin receptor [6]): 30 µM | Activation [4]: inactive

Further compounds by falling EC50 (Insulin receptor [6]), results first:

Activation [38]: 6% | Activation [7]: 15% | EC50 (Insulin receptor [6]): 5 µM | Activation [8]: 38%
Structure (SMILES): C=CC(C)(C)c1[nH]c2ccccc2c1C1=C(O)C(O)=C(c2c[nH]c3c(CC=C(C)C)cccc23)C(=O)C1=O

Activation [1]: inactive | Activation [5]: inactive | EC50 (Insulin receptor [6]): 1.5 µM | Activation [4]: inactive
Structure (SMILES): O=C1C(O)=C(c2coc3ccccc23)C(=O)C(O)=C1c1ccccc1

Activation [1]: inactive | Activation [5]: inactive | EC50 (Insulin receptor [6]): 1 µM | Activation [4]: inactive
Structure (SMILES): O=C1C(O)=C(c2csc3ccccc23)C(=O)C(O)=C1c1ccccc1

Activation [7]: 20% | EC50 (Insulin receptor [6]): 0.3 µM | Activation [8]: 41% | Activation [4]: inactive
Structure (SMILES): O=C1C(O)=C(c2c[nH]c3ccccc23)C(=O)C(O)=C1c1ccccc1
